# ChEMBL document CHEMBL4138219, “Pyrano[3,2-a]carbazole alkaloids as effective agents against ischemic stroke in vitro and in vivo” (Eur J Med Chem, 2018)
# Active and inactive are the calls of the source. The rule behind the calls is not given here.
# Legend:
# PC-12 [1] = test: Cytoprotective activity against H2O2-induced damage in rat PC12 cells assessed as cell viability at 10 uM after 24 hrs by MTT assay (reference value: 70.1 +/- 3.7%); assay type: functional; details: PC-12, 24 h, read-out: Activity
# PC-12 [2] = test: Cytoprotective activity against oxygen-glucose deprivation/reoxygenation-induced damage in rat PC12 cells assessed as cell viability at 10 uM after 24 hrs by MTT assay (reference value: 70 +/- 5.1%); assay type: functional; details: PC-12, 24 h, read-out: Activity
# [3] = AUC (0 to t) in Sprague-Dawley rat plasma at 40 mg/kg administered via oral gavage by LC-MS/MS method; assay type: ADME, organism-based
# [4] = Antioxidant activity assessed as free radical scavenging activity at 25 mg/ml by ESR method; assay type: functional
# Summary of the method: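 ESR spin-trapping was done at room temperature. 50 mmol/L TEMP and 25 mg/mL compound were mixed in DMSO and exposed to UVA light for 1 min before recording. Settings were 10 mW microwave power, 1 G field modulation and 150 G scan width.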
# [5] = Cmax in Sprague-Dawley rat brain at 40 mg/kg administered via oral gavage by LC-MS/MS method; assay type: ADME, organism-based; parameters: dose 40 mg/kg, route oral
# [6] = Tmax in Sprague-Dawley rat brain at 40 mg/kg administered via oral gavage by LC-MS/MS method; assay type: ADME, organism-based
# Rattus norvegicus [7] = test: Reversal of middle cerebral artery occlusion and reperfusion-induced death in Sprague-Dawley rat assessed as survival rate at 80 mg/kg administered via oral gavage as qd for 7 days measured on day 7 post reperfusion (reference value: 50%); assay type: functional
# [8] = Plasma concentration in Sprague-Dawley rat at 40 mg/kg administered via oral gavage measured at 6 hrs by LC-MS/MS method; assay type: ADME, organism-based
# Summary of the method: (§1)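 For the time-course, male SD rats (260–280 g) received a single 40 mg/kg oral gavage dose and were killed at 0.083, 0.25, 0.5, 1, 2, 4, 6, 8, 12 and 24 h (n = 3 each). Plasma and brain homogenate (three volumes of saline) were protein-precipitated, centrifuged, and analyzed by validated LC-MS/MS. Results are given as mean ± SD.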
# [9] = Plasma concentration in Sprague-Dawley rat at 40 mg/kg administered via oral gavage measured at 4 hrs by LC-MS/MS method; assay type: ADME, organism-based; summary of the method: as §1
# [10] = Drug uptake in Sprague-Dawley rat brain at 40 mg/kg administered via oral gavage measured at 1 hr by LC-MS/MS method; assay type: ADME, organism-based; details: read-out: Drug uptake; summary of the method: as §1
# [11] = Drug uptake in Sprague-Dawley rat brain at 40 mg/kg administered via oral gavage measured at 4 hrs by LC-MS/MS method; assay type: ADME, organism-based; details: read-out: Drug uptake; summary of the method: as §1
# [12] = Plasma concentration in Sprague-Dawley rat at 40 mg/kg administered via oral gavage measured at 0.25 hrs by LC-MS/MS method; assay type: ADME, organism-based; summary of the method: as §1
# [13] = Plasma concentration in Sprague-Dawley rat at 40 mg/kg administered via oral gavage measured at 12 hrs by LC-MS/MS method; assay type: ADME, organism-based; summary of the method: as §1
# [14] = Drug uptake in Sprague-Dawley rat brain at 40 mg/kg administered via oral gavage measured at 0.5 hrs by LC-MS/MS method; assay type: ADME, organism-based; details: read-out: Drug uptake; summary of the method: as §1
# [15] = Drug uptake in Sprague-Dawley rat brain at 40 mg/kg administered via oral gavage measured at 12 hrs by LC-MS/MS method; assay type: ADME, organism-based; details: read-out: Drug uptake; summary of the method: as §1
# Rattus norvegicus [16] = test: Reversal of middle cerebral artery occlusion and reperfusion-induced decrease in body weight in Sprague-Dawley rat assessed as body weight at 20 mg/kg administered via oral gavage as qd for 7 days measured on day 7 post reperfusion (reference value: 82%); assay type: functional; parameters: scale not given: the % may be the effect or the level left
# [17] = Plasma concentration in Sprague-Dawley rat at 40 mg/kg administered via oral gavage measured at 0.083 hrs by LC-MS/MS method; assay type: ADME, organism-based; details: in vivo, BLD = below limit of detection; summary of the method: as §1
# Cortical neurone [18] = test: Neuroprotective activity against H2O2-induced damage in Sprague-Dawley rat primary cortical neurons assessed as cell viability at 1 uM after 24 hrs by MTT assay (reference value: 70 +/- 2.6%); assay type: functional; details: read-out: Activity
# [19] = Tmax in Sprague-Dawley rat plasma at 40 mg/kg administered via oral gavage by LC-MS/MS method; assay type: ADME, organism-based
# [20] = Plasma concentration in Sprague-Dawley rat at 40 mg/kg administered via oral gavage measured at 1 hr by LC-MS/MS method; assay type: ADME, organism-based; summary of the method: as §1
# Rattus norvegicus [21] = test: Increase in neurological function in Sprague-Dawley rat middle cerebral artery occlusion and reperfusion model assessed as decrease in forelimb falling number at 20 to 80 mg/kg administered via oral gavage as qd for 7 days measured on day 2 to 7 during compound dosing post reperfusion by grid test; assay type: functional, organism-based
# Summary of the method: (§2)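 Male SD rats (260–280 g) underwent MCAO with reperfusion. They were randomized to model, 80 mg/kg 3-n-butylphthalide, or compound at 20, 40 or 80 mg/kg. Rats without neurological impairment after reperfusion were excluded. Neurological deficit was scored on days 1–7 by the Zea Longa test, and forelimb falls were counted in a grid test.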
# [22] = Drug uptake in Sprague-Dawley rat brain at 40 mg/kg administered via oral gavage measured at 0.083 hrs by LC-MS/MS method; assay type: ADME, organism-based; details: in vivo, BLD = below limit of detection; summary of the method: as §1
# [23] = Cmax in Sprague-Dawley rat plasma at 40 mg/kg administered via oral gavage by LC-MS/MS method; assay type: ADME, organism-based; parameters: dose 40 mg/kg, route oral
# Rattus norvegicus [24] = test: Anti-cerebral ischemia in Sprague-Dawley rat middle cerebral artery occlusion and reperfusion model assessed as decrease in brain infract volume at 20 to 40 mg/kg administered via oral gavage as qd for 7 days measured on day 7 post reperfusion by TTC staining-based assay; assay type: functional, organism-based
# Summary of the method: (§3)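 Male Sprague-Dawley rats (260e280 g) randomised to MCAO/R, MCAO/R + NBP 80 mg/kg, or MCAO/R + compound at 20, 40 or 80 mg/kg. Rats without neurological impairment, or dead after reperfusion at 0 h, were excluded. On day 7, rats were transcardially perfused with PBS. Brains were cut into six 2-mm sections and stained with 1.5% TTC. Infarct = right pale area/left non-ischemic area, expressed as % of the MCAO/R group.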
# [25] = Plasma concentration in Sprague-Dawley rat at 40 mg/kg administered via oral gavage measured at 2 hrs by LC-MS/MS method; assay type: ADME, organism-based; summary of the method: as §1
# Rattus norvegicus [26] = test: Reversal of middle cerebral artery occlusion and reperfusion-induced death in Sprague-Dawley rat assessed as survival rate at 40 mg/kg administered via oral gavage as qd for 7 days measured on day 7 post reperfusion (reference value: 50%); assay type: functional; details: 168 h
# [27] = Plasma concentration in Sprague-Dawley rat at 40 mg/kg administered via oral gavage measured at 0.5 hrs by LC-MS/MS method; assay type: ADME, organism-based; summary of the method: as §1
# [28] = Drug uptake in Sprague-Dawley rat brain at 40 mg/kg administered via oral gavage measured at 0.25 hrs by LC-MS/MS method; assay type: ADME, organism-based; details: in vivo, BLD = below limit of detection; summary of the method: as §1
# [29] = Drug uptake in Sprague-Dawley rat brain at 40 mg/kg administered via oral gavage measured at 24 hrs by LC-MS/MS method; assay type: ADME, organism-based; details: read-out: Drug uptake; summary of the method: as §1
# [30] = Plasma concentration in Sprague-Dawley rat at 40 mg/kg administered via oral gavage measured at 24 hrs by LC-MS/MS method; assay type: ADME, organism-based; summary of the method: as §1
# [31] = Ratio of AUC (0 to t) in Sprague-Dawley rat brain to plasma at 40 mg/kg administered via oral gavage; assay type: ADME, organism-based; details: read-out: Ratio AUC
# Summary of the method: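 Brain-to-plasma exposure ratio, taken as AUC(0-t) in brain tissue divided by AUC(0-t) in plasma. Male SD rats (260–280 g) received a single 40 mg/kg oral gavage dose and were sampled from 0.083 to 24 h (n = 3 per time point). Brain was homogenized in saline and quantified by LC-MS/MS.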
# [32] = Drug uptake in Sprague-Dawley rat brain at 40 mg/kg administered via oral gavage measured at 8 hrs by LC-MS/MS method; assay type: ADME, organism-based; details: read-out: Drug uptake; summary of the method: as §1
# [33] = Plasma concentration in Sprague-Dawley rat at 40 mg/kg administered via oral gavage measured at 8 hrs by LC-MS/MS method; assay type: ADME, organism-based; summary of the method: as §1
# Rattus norvegicus [34] = test: Reversal of middle cerebral artery occlusion and reperfusion-induced death in Sprague-Dawley rat assessed as survival rate at 20 mg/kg administered via oral gavage as qd for 7 days measured on day 7 post reperfusion (reference value: 50%); assay type: functional; details: 168 h
# [35] = Drug uptake in Sprague-Dawley rat brain at 40 mg/kg administered via oral gavage measured at 6 hrs by LC-MS/MS method; assay type: ADME, organism-based; details: read-out: Drug uptake; summary of the method: as §1
# Rattus norvegicus [36] = test: Increase in neurological function in Sprague-Dawley rat middle cerebral artery occlusion and reperfusion model assessed as decrease in behavior deficit at 20 to 80 mg/kg administered via oral gavage as qd for 7 days measured on day 7 post reperfusion by Zea Longa's test; assay type: functional, organism-based; summary of the method: as §2
# [37] = AUC (0 to t) in Sprague-Dawley rat brain at 40 mg/kg administered via oral gavage by LC-MS/MS method; assay type: ADME, organism-based; details: in vivo
# Cortical neurone [38] = test: Neuroprotective activity against H2O2-induced damage in Sprague-Dawley rat primary cortical neurons assessed as cell viability at 10 uM after 24 hrs by MTT assay (reference value: 70 +/- 2.6%); assay type: functional; details: read-out: Activity
# [39] = Drug uptake in Sprague-Dawley rat brain at 40 mg/kg administered via oral gavage measured at 2 hrs by LC-MS/MS method; assay type: ADME, organism-based; details: read-out: Drug uptake; summary of the method: as §1
# Cortical neurone [40] = test: Neuroprotective activity against H2O2-induced damage in Sprague-Dawley rat primary cortical neurons assessed as cell viability at 50 uM after 24 hrs by MTT assay (reference value: 70 +/- 2.6%); assay type: functional; details: read-out: Activity
# Rattus norvegicus [41] = test: Anti-cerebral ischemia in Sprague-Dawley rat middle cerebral artery occlusion and reperfusion model assessed as decrease in brain infract volume at 80 mg/kg administered via oral gavage as qd for 7 days measured on day 7 post reperfusion by TTC staining-based assay; assay type: functional, organism-based; summary of the method: as §3
# Rattus norvegicus [42] = test: Reversal of middle cerebral artery occlusion and reperfusion-induced decrease in body weight in Sprague-Dawley rat assessed as body weight at 80 mg/kg administered via oral gavage as qd for 7 days measured on day 7 post reperfusion (reference value: 82%); assay type: functional; parameters: scale not given: the % may be the effect or the level left
# Rattus norvegicus [43] = test: Increase in neurological function in Sprague-Dawley rat middle cerebral artery occlusion and reperfusion model assessed as decrease in behavior deficit at 80 mg/kg administered via oral gavage as qd for 7 days measured on day 7 post reperfusion by Zea Longa's test; assay type: functional, organism-based; summary of the method: as §2
smiles,measurement,setting,value
COc1ccc2[nH]c3c4c(c(C=O)cc3c2c1)OC(C)(C)C=C4 [CLAULANSINE F],viability at 10 µM,PC-12 [1],87.7%
same,viability at 10 µM,PC-12 [2],93.1%
Cc1cc2c([nH]c3ccc(C(C)(C)C)cc32)c2c1OC(C)(C)C=C2,AUC(0-t),[3],18800 ng·h/mL
same,Activity,[4],Active
same,Cmax,[5],5890 ng/g
same,Tmax,[6],8 h
same,Activity,Rattus norvegicus [7],inactive
same,concentration at 6 h,[8],1510 ng/mL
same,concentration at 4 h,[9],1110 ng/mL
same,concentration at 1 h,[10],129 ng/g
same,concentration at 4 h,[11],3080 ng/g
same,concentration at 0.25 h,[12],264 ng/mL
same,concentration at 12 h,[13],1040 ng/mL
same,concentration at 0.5 h,[14],38.5 ng/g
same,concentration at 12 h,[15],5330 ng/g
same,Activity,Rattus norvegicus [16],94.7%
same,Cp,[17],Bld
same,viability at 1 µM,Cortical neurone [18],97.6%
same,Tmax,[19],6 h
same,concentration at 1 h,[20],324 ng/mL
same,Activity,Rattus norvegicus [21],Active
same,Drug uptake,[22],Bld
same,Cmax,[23],1510 ng/mL
same,Activity,Rattus norvegicus [24],Active
same,concentration at 2 h,[25],871 ng/mL
same,survival at 40 mg/kg,Rattus norvegicus [26],62.5%
same,concentration at 0.5 h,[27],157 ng/mL
same,Drug uptake,[28],Bld
same,viability at 10 µM,PC-12 [1],96.8%
same,concentration at 24 h,[29],472 ng/g
same,concentration at 24 h,[30],19.6 ng/mL
same,Kp,[31],4.3
same,concentration at 8 h,[32],5890 ng/g
same,concentration at 8 h,[33],1140 ng/mL
same,survival at 20 mg/kg,Rattus norvegicus [34],81.3%
same,concentration at 6 h,[35],4720 ng/g
same,Activity,Rattus norvegicus [36],Active
same,AUCt,[37],80618 ng·h/g
same,viability at 10 µM,Cortical neurone [38],119%
same,viability at 10 µM,PC-12 [2],96.1%
same,concentration at 2 h,[39],1160 ng/g
CC1=NN(c2ccccc2)C(=O)C1 [EDARAVONE],Activity,[4],Active
same,viability at 50 µM,Cortical neurone [40],86.7%
same,viability at 10 µM,Cortical neurone [38],85.2%
COc1ccc2c(c1)c1cc(C=O)c3c(c1n2C)C=CC(C)(C)O3,viability at 10 µM,PC-12 [1],93.8%
same,viability at 10 µM,PC-12 [2],94.4%
CCCCC1OC(=O)c2ccccc21 (stereo not drawn) [RAC-3-N-BUTYLPHTHALIDE],survival at 80 mg/kg,Rattus norvegicus [7]; 168 h,68.8%
same,Activity,Rattus norvegicus [41],Active
same,Activity,Rattus norvegicus [42],87.6%
same,Activity,Rattus norvegicus [43],Active
